Assay [1] has as its system L1210. In words: In Vitro evaluation for the antiproliferative activity by observing the growth inhibition of L1210 lymphoid leukemia cells in culture at 72 hour. The format is functional, Mus musculus. In outline:
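Growth of L1210 lymphoid leukemia cells in culture measured by Trypan blue exclusion of viable cells after 72 h of drug exposure. ED50 is the concentration giving 50% growth inhibition. In some runs the compound was first preincubated in medium at 37 °C for 24 or 48 h before the assay.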

For assay [2], the system named is L1210. As to the kind of experiment: Antitumor activity in mice with intraperitoneal implanted L1210 lymphoid leukemia at the dose 50 mg/kg/day x 5 was determined as weight change (g/mouse) on 8th day. The assay is classed as functional. The gist of the method: (§1)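 C3D2F1/J female mice (C3H/HeJ × DBA/2J), groups of six to eight, average 25 g, inoculated ip with 1 × 10^6 L1210 ascites cells taken from DBA/2Ha donor mice carrying 3-5 day tumors. Compound dissolved in 0.154 N NaOH, then neutralized with 0.154 N HCl to give 0.9% NaCl. Given ip daily for 5 consecutive days starting 24 h after implantation. Body weight change per mouse recorded on day 8.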

Assay [3] concerns L1210. In words: Antitumor activity in the mice with intraperitoneal implanted L1210 lymphoid leukemia at the dose 50 mg/kg/day x 5 was determined and number of animals survived on 30 th day were reported; 0/8. The assay is classed as functional, Mus musculus. The gist of the method: (§2)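 Female C3D2F1/J mice (C3H/HeJ × DBA/2J), groups of six to eight, average weight 25 g. Each mouse got 1 × 10^6 L1210 ascites cells ip, taken from DBA/2Ha donor mice bearing 3-5 day tumors. Compound was dissolved in 0.154 N NaOH and neutralized with 0.154 N HCl (final 0.9% NaCl). Dosed ip daily ×5, starting 24 h after implant. Recorded body weight change on day 8, survival range, median survival and 30-day survivors. ILS = (T/C − 1) × 100.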

For assay [4], the system named is L1210. As to the kind of experiment: Antitumor activity in the mice with intraperitoneal implanted L1210 lymphoid leukemia at the dose of 25 mg/kg/day x 5 was determined as mean survival of treated group compared to untreated; 11.5/9. The assay is classed as functional, Mus musculus. In outline:
(§3)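 C3D2F1/J female mice (C3H/HeJ female × DBA/2J male), groups of six to eight, average weight 25 g. Inoculated ip with 1 × 10^6 L1210 ascites cells taken from DBA/2Ha donor mice bearing 3-5 day old tumors. Compounds were dissolved in 0.154 N NaOH, neutralized with 0.154 N HCl (final 0.9% NaCl), and given ip daily for 5 days from 24 h post-implant. Median survival T/C; ILS = (T/C − 1) × 100; 30-day survivors counted.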

The test system of assay [5] is L1210. In words: Antitumor activity in the mice with intraperitoneal implanted L1210 lymphoid leukemia at the dose 100 mg/kg/day x 5 was determined as percentage increase in the life span as compared with control tumor bearers. The format is functional. The settings on record: Mus musculus, L1210, ip. In outline:
as §2

Assay [6] has as its system L1210. As to the kind of experiment: Antitumor activity in the mice with intraperitoneal implanted L1210 lymphoid leukemia at the dose 25 mg/kg/day x 5 was determined as percentage increase in the life span as compared with control tumor bearers. The format is functional. The settings on record: Mus musculus, L1210, ip. In outline:
as §2

The subject of assay [7] is L1210. As to the kind of experiment: Antitumor activity in the mice with intraperitoneal implanted L1210 lymphoid leukemia at the dose 25 mg/kg/day x 5 was determined and number of animals survived on 30 th day were reported; 0/8. The format is functional, Mus musculus. In outline:
as §2

The subject of assay [8] is L1210. As to the kind of experiment: Antitumor activity in the mice with intraperitoneal implanted L1210 lymphoid leukemia at the dose 100 mg/kg/day x 5 was determined and number of animals survived on 30 th day were reported; 0/8. The format is functional, Mus musculus. The gist of the method: as §2
The subject of assay [9] is L1210. As to the kind of experiment: Antitumor activity in the mice with intraperitoneal implanted L1210 lymphoid leukemia at the dose 25 mg/kg/day x 5 was determined as Survival time in days; Range is 7-15 days. The format is functional, Mus musculus. In outline:
as §2

Assay [10] has as its system L1210. In words: Antitumor activity in mice with intraperitoneal implanted L1210 lymphoid leukemia at the dose 25 mg/kg/day x 5 was determined as weight change (g/mouse) on 8th day. The format is functional. The gist of the method:
as §1

Assay [11] has as its system L1210. In words: Antitumor activity in the mice with intraperitoneal implanted L1210 lymphoid leukemia at the dose 50 mg/kg/day x 5 was determined as percentage increase in the life span as compared with control tumor bearers. The assay is classed as functional. The settings on record: Mus musculus, L1210, ip. In outline: as §3
For assay [12], the system named is L1210. In words: Antitumor activity in the mice with intraperitoneal implanted L1210 lymphoid leukemia at the dose 100 mg/kg/day x 5 was determined as Survival time in days; Range is 8-13 days. The assay is classed as functional, Mus musculus. The gist of the method:
as §2

Assay [13] has as its system L1210. As to the kind of experiment: Antitumor activity in the mice with intraperitoneal implanted L1210 lymphoid leukemia at the dose 50 mg/kg/day x 5 was determined as Survival time in days; Range is 10-17 days. The assay is classed as functional, Mus musculus. The gist of the method: as §2
The test system of assay [14] is L1210. As to the kind of experiment: Antitumor activity in the mice with intraperitoneal implanted L1210 lymphoid leukemia at the dose of 50 mg/kg/day x 5 was determined as mean survival of treated group compared to untreated; 13.5/9. The assay is classed as functional, Mus musculus. In outline:
as §3

The test system of assay [15] is L1210. As to the kind of experiment: Antitumor activity in mice with intraperitoneal implanted L1210 lymphoid leukemia at the dose 100 mg/kg/day x 5 was determined as weight change (g/mouse) on 8th day. The format is functional. In outline: as §1
For assay [16], the system named is L1210. In words: Antitumor activity in the mice with intraperitoneal implanted L1210 lymphoid leukemia at the dose of 100 mg/kg/day x 5 was determined as mean survival of treated group compared to untreated; 9.5/9. The assay is classed as functional, Mus musculus. The gist of the method: as §3
For assay [17], the system named is L1210. As to the kind of experiment: Antitumor activity in the mice with intraperitoneal implanted L1210 lymphoid leukemia at the dose 75 mg/kg/day x 5 was determined as Survival time in days; Range is 12-21 days. The assay is classed as functional, Mus musculus. The gist of the method:
as §3

The subject of assay [18] is L1210. In words: Antitumor activity in the mice with intraperitoneal implanted L1210 lymphoid leukemia at the dose 75 mg/kg/day x 5 was determined and number of animals survived on 30 th day were reported; 0/8. The assay is classed as functional, Mus musculus. The gist of the method: as §3
In assay [19] the test system is L1210. In words: Antitumor activity in mice with intraperitoneal implanted L1210 lymphoid leukemia at the dose 75 mg/kg/day x 5 was determined as weight change (g/mouse) on 8th day. The format is functional. In outline: as §1
Assay [20] relates to L1210. As to the kind of experiment: Antitumor activity in the mice with intraperitoneal implanted L1210 lymphoid leukemia at the dose 75 mg/kg/day x 5 was determined as percentage increase in the life span as compared with control tumor bearers. The assay is classed as functional. The settings on record: Mus musculus, L1210, ip. The gist of the method:
as §3

Assay [21] relates to L1210. In words: Antitumor activity in the mice with intraperitoneal implanted L1210 lymphoid leukemia at the dose of 25 mg/kg/day x 5 was determined as mean survival of treated group compared to untreated; 16.5/8.5. The format is functional, Mus musculus. The gist of the method:
as §3

Assay [22] relates to L1210. In words: Antitumor activity in the mice with intraperitoneal implanted L1210 lymphoid leukemia at the dose 25 mg/kg/day x 5 was determined as Survival time in days; Range is 14-18 days. The format is functional, Mus musculus. In outline: as §2
Assay [23] has as its system L1210. In words: Antitumor activity in the mice with intraperitoneal implanted L1210 lymphoid leukemia at the dose of 75 mg/kg/day x 5 was determined as mean survival of treated group compared to untreated; 17/8.5. The format is functional, Mus musculus.
The subject of assay [24] is L1210. In words: Antitumor activity in the mice with intraperitoneal implanted L1210 lymphoid leukemia at the dose 50 mg/kg/day x 5 was determined and number of animals survived on 30 th day were reported; 2/8. The assay is classed as functional, Mus musculus. In outline: as §2
For assay [25], the system named is L1210. In words: Antitumor activity in the mice with intraperitoneal implanted L1210 lymphoid leukemia at the dose of 50 mg/kg/day x 5 was determined as mean survival of treated group compared to untreated; 24/8. The format is functional, Mus musculus.
Assay [26] concerns L1210. As to the kind of experiment: Antitumor activity in the mice with intraperitoneal implanted L1210 lymphoid leukemia at the dose 50 mg/kg/day x 5 was determined as Survival time in days; Range is 15-42 days. The assay is classed as functional, Mus musculus. In outline:
as §2

As to `C[C@@H]1C[C@H]2[C@@H]3CCC4=CC(=O)C=C[C@]4(C)[C@@]3(F)[C@@H](O)C[C@]2(C)[C@@]1(O)C(=O)COP(=O)(O)OC[C@H]1O[C@@H](n2ccc(N)nc2=O)[C@@H](O)[C@@H]1O`, in the assay with L1210 [1], the “ED 50” value stood at 0.08 µM. Also, the Weight change with L1210 [2] is listed as -1.05 g mouse-1; in the assay on L1210 [10] it was -1.25 g mouse-1; in the assay on L1210 [15] it was -2.02 g mouse-1. The Survivors in the assay on L1210 [3], in the assay on L1210 [7] and in the assay with L1210 [8] was 0 in each case. The figures for the T/C in the assay with L1210 [4], with L1210 [14] and in the assay on L1210 [16] were 11.5, 13.5 and 9.5, respectively. Further, in the assay with L1210 [5], the ILS at 100 mg/kg/day stood at 6%. This compound also showed an ILS at 25 mg/kg/day in the assay with L1210 [6] of 28%. Also, the Survival time in the assay on L1210 [9] turned out to be 7 days; in the assay with L1210 [12], 8 days; in the assay with L1210 [13], 10 days. The same compound gave an ILS at 50 mg/kg/day with L1210 [11] of 50%.
Regarding `C[C@]12C[C@H](O)[C@H]3[C@@H](CCC4=CC(=O)CC[C@@]43C)[C@@H]1CC[C@@H]2C(=O)COP(=O)(O)OC[C@H]1O[C@@H](n2ccc(N)nc2=O)[C@@H](O)[C@@H]1O`, in the assay on L1210 [1], the “ED 50” value came to 0.09 µM. Further, the results for the Weight change in the assay on L1210 [2], with L1210 [19] and with L1210 [10] were -1.24 g mouse-1, -0.59 g mouse-1 and 0.06 g mouse-1, respectively. Also, the Survival time turned out to be 12 days with L1210 [17], 14 days in the assay with L1210 [22] and 15 days with L1210 [26]. Further, the Survivors worked out at 0 in the assay with L1210 [18], 0 in the assay with L1210 [7] and 2 with L1210 [24]. The compound also displayed an ILS at 25 mg/kg/day in the assay on L1210 [6] of 94%. The compound also gave an ILS at 75 mg/kg/day with L1210 [20] of 100%. The T/C is 16.5 with L1210 [21], 17 in the assay with L1210 [23] and 24 with L1210 [25]. Besides, the ILS at 50 mg/kg/day in the assay on L1210 [11] was 200%.

Usually ILS stands for the gain in survival time of treated over control animals, in per cent. Read a high ILS as a large benefit in survival.
